Columns and labels:
HepG2 [1] = experiment: Cytotoxicity against human HepG2 cells at 50 uM after 24 hrs using crystal violet staining by microplate reader analysis; type: functional; conditions: HepG2, 24 h
In short: (§1)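 HepG2 cells in MEM with 10% FBS were seeded at 10 000 cells/well and grown 24 h. The medium was then replaced with fresh medium/10% FBS, and cells were exposed to inhibitors for 24 h, or to none. Cells were fixed with 1.1% glutaraldehyde, stained with 0.1% crystal violet and solubilised in 10% acetic acid. A590 was converted to cell number with a standard curve.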

Homo sapiens [2] = organism: Homo sapiens; experiment: Inhibition of human choline kinase assessed as incorporation of 14C from [methyl-14C]choline into phosphocholine at 10 uM after 20 mins by liquid scintillation counter
In short: (§2)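 Enzyme source was HepG2 cytosol (cells sonicated in 275 mM Tris pH 8.5, 12000 g supernatant), about 50 µg protein. Final mix: 100 mM Tris pH 8.5, 10 mM MgCl2, 10 mM ATP, with inhibitor. Started with 1 mM [methyl-14C]choline, 37 °C for 20 min, stopped by boiling. Phosphocholine was separated on silica TLC and counted by scintillation. IC50 was derived from the concentration series.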

HepG2 [3] = experiment: Cytotoxicity against human HepG2 cells at 10 uM after 24 hrs using crystal violet staining by microplate reader analysis; type: functional; conditions: HepG2, 24 h; in short: as §1
Homo sapiens [4] = organism: Homo sapiens; experiment: Inhibition of human choline kinase assessed as incorporation of 14C from [methyl-14C]choline into phosphocholine at 50 uM after 20 mins by liquid scintillation counter; in short: as §2
HepG2 [5] = experiment: Cytotoxicity against human HepG2 cells after 24 hrs using crystal violet staining by microplate reader analysis; type: functional, cell-based; conditions: HepG2, 24 h; in short: as §1
[6] = Inhibition of human choline kinase assessed as incorporation of 14C from [methyl-14C]choline into phosphocholine after 20 mins by liquid scintillation counter; in short: as §2

Molecule `Nc1ncnc2c1ncn2Cc1ccc(-c2ccc(C[n+]3ccc(N4CCCC4)cc3)cc2)cc1` has an inhibition at 50 µM (HepG2 [1]) of 45%, an inhibition (Homo sapiens [2]) of 50.2% and an inhibition at 10 µM (HepG2 [3]) of 10.4%. The inhibition (Homo sapiens [4]) was 72.8%.

Molecule `CN(C)c1cc[n+](Cc2ccc(CCCCc3ccc(Cn4cnc(N)c5ncnc4-5)cc3)cc2)cc1` has an inhibition at 50 µM (HepG2 [1]) of 56.1%, an inhibition (Homo sapiens [2]) of 61.3% and an inhibition at 10 µM (HepG2 [3]) of 14.3%. It also gave an inhibition (Homo sapiens [4]) of 68.2% and an IC50 (HepG2 [5]) of 38.9 µM.

Molecule `CN(C)c1cc[n+](Cc2ccc(CCCCc3ccc(Cn4cnc5c(N)ncnc54)cc3)cc2)cc1` has an inhibition at 50 µM (HepG2 [1]) of 45.5%, an inhibition (Homo sapiens [2]) of 66.7% and an IC50 [6] of 10.7 µM. For the same molecule, the inhibition at 10 µM (HepG2 [3]) was 10.2%, the inhibition (Homo sapiens [4]) was 89.7% and the IC50 (HepG2 [5]) was 49.7 µM.

With `Nc1ncnc2c1ncn2Cc1ccc(CCCCc2ccc(C[n+]3ccc(N4CCCC4)cc3)cc2)cc1` the inhibition at 50 µM (HepG2 [1]) was 90.1%, the inhibition (Homo sapiens [2]) was 36.9% and the inhibition at 10 µM (HepG2 [3]) was 15.4%. For the same molecule, the inhibition (Homo sapiens [4]) was 41.9%.

Work on `Nc1ncn(Cc2ccc(CCc3ccc(C[n+]4ccc(N5CCCC5)cc4)cc3)cc2)c2ncnc1-2` yielded an inhibition at 50 µM (HepG2 [1]) of 30%, an inhibition (Homo sapiens [2]) of 0.1% and an inhibition at 10 µM (HepG2 [3]) of 11.6%. It also gave an inhibition (Homo sapiens [4]) of 24.8%.

With `CN(C)c1cc[n+](Cc2ccc(Cn3cnc(N)c4ncnc3-4)cc2)cc1` the inhibition at 50 µM (HepG2 [1]) was 2.5%, the inhibition (Homo sapiens [2]) was 25% and the inhibition at 10 µM (HepG2 [3]) was 10.3%. The inhibition (Homo sapiens [4]) was 50.2%.

Work on `CN(C)c1cc[n+](Cc2ccc(Cn3cnc4c(N)ncnc43)cc2)cc1` yielded an inhibition at 50 µM (HepG2 [1]) of 5.1%, an inhibition (Homo sapiens [2]) of 46.7% and an inhibition at 10 µM (HepG2 [3]) of 0%. For the same molecule, the inhibition (Homo sapiens [4]) was 54.1%.

With `Nc1ncn(Cc2ccc(CCCCc3ccc(C[n+]4ccc(N5CCCC5)cc4)cc3)cc2)c2ncnc1-2` the inhibition at 50 µM (HepG2 [1]) was 46.5%, the inhibition (Homo sapiens [2]) was 22.6% and the inhibition at 10 µM (HepG2 [3]) was 13.7%. The inhibition (Homo sapiens [4]) was 59.9%.

Work on `CN(C)c1cc[n+](Cc2ccc(-c3ccc(Cn4cnc(N)c5ncnc4-5)cc3)cc2)cc1` yielded an inhibition at 50 µM (HepG2 [1]) of 7%, an inhibition (Homo sapiens [2]) of 62.3% and an IC50 [6] of 6.21 µM. It also gave an inhibition at 10 µM (HepG2 [3]) of 10% and an inhibition (Homo sapiens [4]) of 71.4%.

`CN(C)c1cc[n+](Cc2ccc(-c3ccc(Cn4cnc5c(N)ncnc54)cc3)cc2)cc1` gave an inhibition at 50 µM (HepG2 [1]) of 10.3%, an inhibition (Homo sapiens [2]) of 37.6% and an inhibition at 10 µM (HepG2 [3]) of 0%. For the same molecule, the inhibition (Homo sapiens [4]) was 51%.

Work on `CN(C)c1cc[n+](Cc2ccc(CCc3ccc(Cn4cnc5c(N)ncnc54)cc3)cc2)cc1` yielded an inhibition at 50 µM (HepG2 [1]) of 10.5%, an inhibition (Homo sapiens [2]) of 38.6% and an inhibition at 10 µM (HepG2 [3]) of 10.5%. For the same molecule, the inhibition (Homo sapiens [4]) was 81%.

For `Nc1ncnc2c1ncn2Cc1ccc(C[n+]2ccc(N3CCCC3)cc2)cc1`, the inhibition at 50 µM (HepG2 [1]) was 15.5%, the inhibition (Homo sapiens [2]) was 0% and the inhibition at 10 µM (HepG2 [3]) was 0%. It also gave an inhibition (Homo sapiens [4]) of 27%.

`Nc1ncnc2c1ncn2Cc1ccc(CCc2ccc(C[n+]3ccc(N4CCCC4)cc3)cc2)cc1` showed an inhibition at 50 µM (HepG2 [1]) of 45%, an inhibition (Homo sapiens [2]) of 28.6% and an inhibition at 10 µM (HepG2 [3]) of 30.1%. The inhibition (Homo sapiens [4]) was 46.9%.

Source: ChEMBL document CHEMBL1949503, “Design, synthesis, theoretical calculations and biological evaluation of new non-symmetrical choline kinase inhibitors” (Eur J Med Chem, 2012)
